Activity calls are given as the source filed them. The calls are words filed in the database; no cut-off is given here.
Tests used:
[1] = Unbound AUC (0 to 24 hrs) in nude mouse xenografted with tamoxifen-resistant human MCF7 cells at 100 mg/kg, po daily for 28 days measured on day 28 post last dose; format: ADME, organism-based; conditions: in vivo
Procedure, shortened: (§1)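 Tamoxifen-resistant MCF-7 xenograft mice carrying subcutaneous 0.72 mg estradiol pellets. Plasma pharmacokinetics sampled on day 28 of the study, at take-down.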

[2] = target: T1, Progesterone receptor (Homo sapiens) (UniProt P06401); experiment: Antagonist activity at PR-B (unknown origin) by transcriptional reporter assay
T1 sequence (whole entry): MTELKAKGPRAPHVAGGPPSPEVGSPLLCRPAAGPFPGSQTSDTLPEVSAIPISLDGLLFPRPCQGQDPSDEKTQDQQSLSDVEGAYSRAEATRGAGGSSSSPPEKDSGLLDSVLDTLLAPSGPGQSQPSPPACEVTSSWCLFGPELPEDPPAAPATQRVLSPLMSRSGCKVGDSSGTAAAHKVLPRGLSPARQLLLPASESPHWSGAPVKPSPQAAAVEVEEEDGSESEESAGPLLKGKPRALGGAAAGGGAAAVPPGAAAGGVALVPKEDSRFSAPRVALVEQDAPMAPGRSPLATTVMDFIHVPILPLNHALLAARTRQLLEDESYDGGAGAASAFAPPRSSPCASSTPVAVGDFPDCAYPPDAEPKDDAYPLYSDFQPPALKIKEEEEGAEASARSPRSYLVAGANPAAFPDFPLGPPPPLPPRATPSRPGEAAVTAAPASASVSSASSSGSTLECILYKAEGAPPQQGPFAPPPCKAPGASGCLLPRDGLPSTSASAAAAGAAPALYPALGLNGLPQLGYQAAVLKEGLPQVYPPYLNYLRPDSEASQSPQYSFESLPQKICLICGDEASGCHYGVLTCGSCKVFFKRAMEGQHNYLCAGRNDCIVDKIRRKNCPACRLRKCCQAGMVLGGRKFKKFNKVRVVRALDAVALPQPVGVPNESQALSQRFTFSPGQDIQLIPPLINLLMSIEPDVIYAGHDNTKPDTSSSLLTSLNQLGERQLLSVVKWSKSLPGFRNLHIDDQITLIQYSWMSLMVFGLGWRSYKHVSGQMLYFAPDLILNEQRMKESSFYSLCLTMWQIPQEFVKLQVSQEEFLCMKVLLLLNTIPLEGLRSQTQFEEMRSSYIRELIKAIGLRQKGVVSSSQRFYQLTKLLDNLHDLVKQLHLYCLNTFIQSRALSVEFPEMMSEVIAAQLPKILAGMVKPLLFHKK

Mus musculus = experiment: In vivo induction of ERalpha degradation in tumor of nude mouse xenografted with tamoxifen-resistant human MCF7 cells at 100 mg/kg, po daily for 28 days measured on day 28 post last dose; format: functional, organism-based
Procedure, shortened: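 Tamoxifen-resistant MCF-7 tumours grown subcutaneously in mice, with estradiol supplied from subcutaneous 0.72 mg estradiol pellets.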

[3] = AUC in rat at 10 mg/kg, po daily for 3 days measured on day 3 post last dose; format: ADME, organism-based; conditions: in vivo
[4] = Clearance in rat at 10 mg/kg, po daily for 3 days measured on day 3 post last dose; format: ADME, organism-based; conditions: in vivo
[5] = Unbound fraction in mouse plasma; format: ADME, cell-free
[6] = Unbound Cmax in nude mouse xenografted with tamoxifen-resistant human MCF7 cells at 100 mg/kg, po daily for 28 days measured on day 28 post last dose; format: ADME, organism-based; conditions: in vivo, 672 h; procedure, shortened: as §1
[7] = target: T1, Progesterone receptor (Homo sapiens); experiment: Agonist activity at PR-A (unknown origin) by transcriptional reporter assay
[8] = Oral bioavailability in rat at 10 mg/kg daily for 3 days measured on day 3 post last dose; format: ADME, organism-based; conditions: in vivo
Cytochrome P450 2C8 = target: T2, Cytochrome P450 2C8 (Homo sapiens, UniProt P10632); experiment: Inhibition of CYP2C8 (unknown origin); format: ADME
T2 sequence (P10632 whole entry): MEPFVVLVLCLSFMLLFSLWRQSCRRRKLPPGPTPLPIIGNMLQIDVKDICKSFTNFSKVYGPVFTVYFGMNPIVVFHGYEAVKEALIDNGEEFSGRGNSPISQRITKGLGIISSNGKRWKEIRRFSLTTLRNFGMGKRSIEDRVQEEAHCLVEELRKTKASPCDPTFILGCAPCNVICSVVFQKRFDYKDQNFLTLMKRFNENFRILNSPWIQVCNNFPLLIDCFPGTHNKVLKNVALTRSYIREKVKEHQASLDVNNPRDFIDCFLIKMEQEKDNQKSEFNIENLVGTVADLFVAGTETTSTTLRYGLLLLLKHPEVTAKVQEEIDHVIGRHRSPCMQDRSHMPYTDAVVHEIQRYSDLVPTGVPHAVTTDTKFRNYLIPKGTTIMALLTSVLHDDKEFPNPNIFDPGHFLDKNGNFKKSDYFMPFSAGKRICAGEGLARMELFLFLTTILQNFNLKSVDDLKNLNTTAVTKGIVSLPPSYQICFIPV

[9] = target: T1, Progesterone receptor (Homo sapiens); experiment: Antagonist activity at PR-A (unknown origin) by transcriptional reporter assay

## CC1=C(c2cccc(O)c2)[C@H](c2ccc(OCCN3CC(CF)C3)cc2)Oc2ccc(O)cc21
[1]
  fAUC: 130 ng·h/mL
[2]
  inhibition: inactive
Mus musculus
  Activity: Active
[3]
  AUC at 72 h: 160 ng·h/mL
[4]
  CL/F: > 60 mL/min/kg
[5]
  Fu: 1.9%
[6]
  fCmax: 0.018 µg/mL
[7]
  Activity: inactive
[8]
  bioavailability: 10%
Cytochrome P450 2C8
  IC50: 3 µM
[9]
  inhibition: inactive

Reference: ChEMBL document CHEMBL4330143, “Maximizing ER-α Degradation Maximizes Activity in a Tamoxifen-Resistant Breast Cancer Model: Identification of GDC-0927” (ACS Med Chem Lett, 2019)
